Reference: ChEMBL document CHEMBL1255191, “Design and synthesis of hydroxyethylamine (HEA) BACE-1 inhibitors: structure-activity relationship of the aryl region” (Bioorg Med Chem Lett, 2010)
Active and inactive are the calls of the source. The calls are words filed in the database; no cut-off is given here.

Assays:
[1] = target: Cathepsin D (Homo sapiens, UniProt P07339); assay: Inhibition of cathepsin D
Summary of the method: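 Cathepsin-D at 0.6 nM final in 100 mM sodium acetate pH 4.5; compounds three-fold serially diluted in DMSO, then diluted 33× in buffer, preincubated with enzyme 30 min. Biotinylated peptide substrate with C-terminal Oregon Green started reaction, 110 min at 37 °C. Quenched with streptavidin in 200 mM sodium phosphate pH 7.5; fluorescence polarization read, cleavage lowering polarization.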

[2] = target: T1, Beta-secretase 1 (Homo sapiens, UniProt P56817); assay: Inhibition of BACE1
T1 sequence (P56817 whole entry): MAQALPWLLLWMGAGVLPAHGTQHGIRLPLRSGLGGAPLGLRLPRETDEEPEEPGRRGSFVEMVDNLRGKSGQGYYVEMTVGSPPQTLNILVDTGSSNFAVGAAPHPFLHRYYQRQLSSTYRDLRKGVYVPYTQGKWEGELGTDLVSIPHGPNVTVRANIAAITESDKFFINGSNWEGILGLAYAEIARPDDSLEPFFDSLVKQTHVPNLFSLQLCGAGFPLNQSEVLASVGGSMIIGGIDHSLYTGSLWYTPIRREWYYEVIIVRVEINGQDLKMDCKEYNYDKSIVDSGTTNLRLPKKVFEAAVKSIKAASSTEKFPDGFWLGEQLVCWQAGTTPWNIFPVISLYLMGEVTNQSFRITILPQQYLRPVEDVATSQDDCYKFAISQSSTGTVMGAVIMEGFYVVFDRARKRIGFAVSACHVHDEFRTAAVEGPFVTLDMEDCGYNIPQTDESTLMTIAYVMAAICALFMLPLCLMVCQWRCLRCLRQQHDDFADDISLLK
Summary of the method: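 Recombinant BACE from E. coli; compounds serially diluted in DMSO, preincubated with enzyme 20 min at room temperature in 100 mM sodium acetate, 0.001% Tween-20, pH 4.5. Biotinylated Swedish-mutant APP peptide with C-terminal Oregon Green added; 3 h at 37 °C.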

[3] = target: T1, Beta-secretase 1; assay: Inhibition of BACE1 in HEK293 cells; format: cell-based
[4] = Apparent permeability across MDCK2 cells; format: ADME, cell-based, Canis lupus familiaris, MDCK-II; conditions: dog, MDCK
[5] = Lipophilicity, log P of the compound; format: physicochemical; conditions: octanol/water
[6] = […] constant pKa of the compound; format: physicochemical; conditions: read-out: pKa
Summary of the method: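 pKa measured by capillary electrophoresis.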

Chain of Cathepsin D (P07339 65-162 limits assumed): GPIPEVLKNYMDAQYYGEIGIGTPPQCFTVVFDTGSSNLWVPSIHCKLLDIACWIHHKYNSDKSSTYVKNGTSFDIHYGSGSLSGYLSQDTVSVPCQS
Chain of Cathepsin D (P07339 169-412 limits assumed): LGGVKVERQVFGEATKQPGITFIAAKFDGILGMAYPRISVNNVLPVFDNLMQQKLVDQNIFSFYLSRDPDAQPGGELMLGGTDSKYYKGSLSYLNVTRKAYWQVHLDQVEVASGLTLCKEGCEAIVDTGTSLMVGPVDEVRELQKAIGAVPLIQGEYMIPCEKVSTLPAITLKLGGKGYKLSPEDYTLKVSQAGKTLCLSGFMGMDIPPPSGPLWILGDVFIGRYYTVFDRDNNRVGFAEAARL

| Structure (SMILES) | IC50 ([1]; read-out: IC50) [nM] | IC50 [2] [nM] | ED50 [3] | Papp [4] [×10⁻⁶ cm/s] | logP [5] | pKa [6] | IC50 [1] |
| --- | --- | --- | --- | --- | --- | --- | --- |
| CC(=O)N[C@@H](Cc1cc(F)cc(F)c1)[C@H](O)CNC1(c2ccc(Br)c(C(C)(C)C)c2)CCCCC1 | 1500 | 6900 | 2000 nM |  |  |  |  |
| CC(=O)N[C@@H](Cc1cc(F)cc(F)c1)[C@H](O)CNC1(c2cc(O)cc(C(C)(C)C)c2)CCCCC1 | 90 | 170 | inactive |  |  |  |  |
| CC(=O)N[C@@H](Cc1cc(F)cc(F)c1)[C@H](O)CNC1(c2cc(F)cc(C(C)(C)C)c2)CCCCC1 | 24 | 46 | 9 nM |  |  |  |  |
| CC(=O)N[C@@H](Cc1cc(F)cc(F)c1)[C@H](O)CNC1(c2ccc(CC(C)(C)C)s2)CC1 | 1720 | 1620 | 1480 nM |  |  |  |  |
| CC(=O)N[C@@H](Cc1cc(F)cc(F)c1)[C@H](O)CNC1(c2cc(N)cc(C(C)(C)C)c2)CCCCC1 | 105 | 318 | 25 nM |  |  |  |  |
| COc1cc(C(C)(C)C)cc(C2(NC[C@@H](O)[C@H](Cc3cc(F)cc(F)c3)NC(C)=O)CCCCC2)c1 | 47 | 77 | 68 nM |  |  |  |  |
| CC(=O)N[C@@H](Cc1cc(F)cc(F)c1)[C@H](O)CNC1(c2cn(C34CC5CC(CC(C5)C3)C4)nn2)CCCCC1 | 8 | 392 | inactive |  |  |  |  |
| CC(=O)N[C@@H](Cc1cc(F)cc(F)c1)[C@H](O)CNC1(c2cc(C(C)(C)C)cs2)CCCCC1 | 32 | 104 | 10 nM |  |  |  |  |
| CC(=O)N[C@@H](Cc1cc(F)cc(F)c1)[C@H](O)CNC1(c2csc(CC(C)(C)C)n2)CC1 | 1950 | 3050 | 3850 nM |  |  |  |  |
| CC(=O)N[C@@H](Cc1cc(F)cc(F)c1)[C@H](O)CNC1(c2csc(C(C)C)c2)CCCCC1 | 42 | 320 | < 80 nM |  |  |  |  |
| CC(=O)N[C@@H](Cc1cc(F)cc(F)c1)[C@H](O)CNC1(c2cncc(CC(C)(C)C)c2)CC1 | 530 | 780 | 310 nM | 13.5 | 4.2 | 6.3 |  |
| CC(=O)N[C@@H](Cc1cc(F)cc(F)c1)[C@H](O)CNC1(c2cn(C[Si](C)(C)C)nn2)CCCCC1 | 12 | 154 | 6 nM |  |  |  |  |
| CC(=O)N[C@@H](Cc1cc(F)cc(F)c1)[C@H](O)CNC1(c2ncc(C(C)(C)C)o2)CC1 | 3470 | 4900 | > 10000 nM |  |  |  |  |
| CC(=O)N[C@@H](Cc1cc(F)cc(F)c1)[C@H](O)CNC1(c2nc(C(C)(C)C)co2)CCCCC1 | 12200 | 138000 | > 10000 nM |  |  |  |  |
| CC(=O)N[C@@H](Cc1cc(F)cc(F)c1)[C@H](O)CNC1(c2cccc(CC(C)(C)C)c2)CC1 | 379 | 341 | 720 nM |  |  |  |  |
| CCc1csc(C2(NC[C@@H](O)[C@H](Cc3cc(F)cc(F)c3)NC(C)=O)CCCCC2)c1 | 228 | 1740 | 107 nM |  |  |  |  |
| CC(=O)N[C@@H](Cc1cc(F)cc(F)c1)[C@H](O)CNC1(c2cnn(CC(C)(C)C)c2)CCCCC1 | 29 | 210 | 23 nM |  |  |  |  |
| CC(=O)N[C@@H](Cc1cc(F)cc(F)c1)[C@H](O)CNC1(c2cccc(C(C)(C)C)c2)CCCCC1 |  |  |  |  |  | 8.2 |  |
| CC(=O)N[C@@H](Cc1cc(F)cc(F)c1)[C@H](O)CNC1(c2cc(CC(C)(C)C)no2)CCCCC1 | 14 | 139 | 88 nM | 18 | 4.2 | 6.4 |  |
| CC(=O)N[C@@H](Cc1cc(F)cc(F)c1)[C@H](O)CNC1(c2cc(C(C)=O)cc(C(C)(C)C)c2)CCCCC1 | 45 | 160 | 33 nM |  |  |  |  |
| CC(=O)N[C@@H](Cc1cc(F)cc(F)c1)[C@H](O)CNC1(c2ccccc2)CCCCC1 |  |  |  |  |  |  | Not Active |
| CC(=O)N[C@@H](Cc1cc(F)cc(F)c1)[C@H](O)CNC1(c2cc(C(C)(C)C)no2)CCCCC1 | 263 | 4460 | 3710 nM |  |  |  |  |
